Assay results as given in ChEMBL document CHEMBL1153726, “Synthesis and anticancer activity of sclerophytin-inspired hydroisobenzofurans” (Bioorg Med Chem Lett, 2009).

Tests used:
Assay type in all cases: functional
A549 = experiment: Growth inhibition of human A549 cells at 100 nM after 96 hrs by MTT assay; set-up: scale not given: the % may be the effect or the level left
NCI-H322M [1] = experiment: Growth inhibition of human NCI-H322M cells at 10 nM after 96 hrs by MTT assay; set-up: scale not given: the % may be the effect or the level left
MDA-MB-231 = experiment: Growth inhibition of human MDA-MB-231 cells at 10 nM after 96 hrs by MTT assay; set-up: scale not given: the % may be the effect or the level left
SF-268 = experiment: Growth inhibition of human SF268 cells at 1 uM after 96 hrs by MTT assay; set-up: scale not given: the % may be the effect or the level left
NCI-H522 [2] = experiment: Growth inhibition of human NCI-H522 cells at 10 uM after 96 hrs by MTT assay; set-up: scale not given: the % may be the effect or the level left
Malme-3M = experiment: Growth inhibition of human MALME-3M cells after 96 hrs by MTT assay
Summary of the method: (§1)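 Run in the NCI 60 human tumour cell line panel as a five-dose assay. GI50 and LC50 were reported for each cell line.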

SN12C [3] = experiment: Growth inhibition of human SN12C cells at 1 uM after 96 hrs by MTT assay; set-up: scale not given: the % may be the effect or the level left
NCI-H522 [4] = experiment: Growth inhibition of human NCI-H522 cells at 10 nM after 96 hrs by MTT assay; set-up: scale not given: the % may be the effect or the level left
SK-MEL-2 = experiment: Growth inhibition of human SK-MEL-2 cells at 1 uM after 96 hrs by MTT assay; set-up: scale not given: the % may be the effect or the level left
NCI-H322M [5] = experiment: Growth inhibition of human NCI-H322M cells at 100 nM after 96 hrs by MTT assay; set-up: scale not given: the % may be the effect or the level left
SNB-75 = experiment: Growth inhibition of human SNB75 cells at 1 nM after 96 hrs by MTT assay; set-up: scale not given: the % may be the effect or the level left
SN12C [6] = experiment: Growth inhibition of human SN12C cells after 96 hrs by MTT assay
Summary of the method: (§2)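 Tested in the NCI 60-cell-line panel in five-dose format; GI50 and LC50 values reported for each cell line.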

LOX IMVI = experiment: Growth inhibition of human LOXIMVI cells at 10 uM after 96 hrs by MTT assay; set-up: scale not given: the % may be the effect or the level left
SK-MEL-5 = experiment: Growth inhibition of human SK-MEL-5 cells at 10 uM after 96 hrs by MTT assay; set-up: scale not given: the % may be the effect or the level left
OVCAR-5 [7] = experiment: Growth inhibition of human OVCAR5 cells at 1 nM after 96 hrs by MTT assay; set-up: scale not given: the % may be the effect or the level left
M14 [8] = experiment: Growth inhibition of human M14 cells after 96 hrs by MTT assay; conditions: M14, 96 h; summary of the method: as §1
M14 [9] = experiment: Growth inhibition of human M14 cells at 1 nM after 96 hrs by MTT assay; set-up: scale not given: the % may be the effect or the level left
[10] = Growth inhibition of human RPMI8266 cells at 100 nM after 96 hrs by MTT assay; set-up: scale not given: the % may be the effect or the level left
MCF7 [11] = experiment: Growth inhibition of human MCF7 cells at 100 nM after 96 hrs by MTT assay; set-up: scale not given: the % may be the effect or the level left
MCF7 [12] = experiment: Growth inhibition of human MCF7 cells at 1 uM after 96 hrs by MTT assay; set-up: scale not given: the % may be the effect or the level left
HL-60(TB) = experiment: Growth inhibition of human HL-60(TB) cells at 1 uM after 96 hrs by MTT assay; set-up: scale not given: the % may be the effect or the level left
MDA-MB-468 = experiment: Growth inhibition of human MDA-MB-468 cells at 10 nM after 96 hrs by MTT assay; set-up: scale not given: the % may be the effect or the level left
OVCAR-5 [13] = experiment: Growth inhibition of human OVCAR5 cells after 96 hrs by MTT assay; conditions: OVCAR-5, 96 h; summary of the method: as §2
[14] = read-out: LC50 (the source's name)
[15] = read-out: Log10GI50 (converted)
[16] = read-out: Log10LC50 (converted)

SMILES: C=C(C)[C@H]1CC=C(C)C2=CO[C@@H](c3ccccc3F)[C@@H]21
- Activity (A549): 95%
- Activity (NCI-H322M [1]): 84%
- Activity (MDA-MB-231): 89%
- Activity (SF-268): 43%
- Activity (NCI-H522 [2]): 58.36%
- GI50 (Malme-3M; read-out: GI50): 2.78 µM
- CC50 (Malme-3M; [14]): 43.8 µM
- GI50 (Malme-3M; [15]): 2.75 µM
- CC50 (Malme-3M; [16]): 43.7 µM
- TGI (Malme-3M; read-out: Log10TGI (converted)): 15.1 µM
- TGI (Malme-3M; read-out: TGI): 15.1 µM
- Activity (SN12C [3]): 44%
- Activity (NCI-H522 [4]): 77%
- Activity (SK-MEL-2): 31%
- Activity (NCI-H322M [5]): 79%
- Activity (SNB-75): 85%
- GI50 (SN12C [6]; read-out: GI50): 6.63 µM
- CC50 (SN12C [6]; [14]): 45.9 µM
- GI50 (SN12C [6]; [15]): 6.61 µM
- CC50 (SN12C [6]; [16]): 45.7 µM
- TGI (SN12C [6]; read-out: Log10TGI (converted)): 20.4 µM
- TGI (SN12C [6]; read-out: TGI): 20.3 µM
- Activity (LOX IMVI): 89.75%
- Activity (SK-MEL-5): 84.67%
- Activity (OVCAR-5 [7]): 97%
- GI50 (M14 [8]; read-out: GI50): 6.51 µM
- CC50 (M14 [8]; [14]): 45.6 µM
- GI50 (M14 [8]; [15]): 6.46 µM
- CC50 (M14 [8]; [16]): 45.7 µM
- TGI (M14 [8]; read-out: Log10TGI (converted)): 20 µM
- TGI (M14 [8]; read-out: TGI): 20.2 µM
- Activity (M14 [9]): 97%
- Activity [10]: 23%
- Activity (MCF7 [11]): 83%
- Activity (MCF7 [12]): 26%
- Activity (HL-60(TB)): -40%
- Activity (MDA-MB-468): 79%
- GI50 (OVCAR-5 [13]; read-out: GI50): 23.6 µM
- LC50 (50% lethal concentration) (OVCAR-5 [13]; read-out: LC50): 72.3 µM
- GI50 (OVCAR-5 [13]; [15]): 23.4 µM
